In ChEMBL document CHEMBL5058577, “EUbOPEN Chemogenomics Library 2 (Multiplex)” (2022):

Tested on: U2OS
Test: Multiplex assay against U2OS
Assay type: toxicity, cell-based
Conditions: human
Summary of the method: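 Imaging took place on a CQ1 microscope at 37°C and 5% CO2 once compound had been added to live cells stained at seeding with Hoechst33342, BioTracker Green Microtubule Cytoskeleton Dye, MitoTracker Red and Annexin V Alexa Fluor 680. CellPathfinder machine-learning gating classed cells as Hoechst high-intensity objects or normal cells, classed normal cells as having healthy, pyknosed or fragmented nuclei, and classed pyknosed cells as mitotic or apoptotic. Tubulin, mitochondrial-mass and membrane-permeability phenotypes are per cents of the healthy-nucleus cells.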

[1] = 12 h, 1 µM, compound concentration 1 uM, replicate 1
[2] = 12 h, 1 µM, compound concentration 1 uM, replicate 2
[3] = 12 h, 10 µM, compound concentration 10 uM, replicate 1
[4] = 12 h, 10 µM, compound concentration 10 uM, replicate 2
[5] = 24 h, 1 µM, compound concentration 1 uM, replicate 1
[6] = 24 h, 1 µM, compound concentration 1 uM, replicate 2
[7] = 24 h, 10 µM, compound concentration 10 uM, replicate 1
[8] = 24 h, 10 µM, compound concentration 10 uM, replicate 2
[9] = 48 h, 1 µM, compound concentration 1 uM, replicate 1
[10] = 48 h, 1 µM, compound concentration 1 uM, replicate 2
[11] = 48 h, 10 µM, compound concentration 10 uM, replicate 1
[12] = 48 h, 10 µM, compound concentration 10 uM, replicate 2

SMILES: Cn1cc(C(=O)OCC2CCN(CCNS(C)(=O)=O)CC2)c2ccccc21
- Population Apoptotic (%) [1]: 73%
- Population Fragmented Nuclei (%) [1]: 27%
- Population Healthy Nuclei (%) [1]: 63%
- Population Hoechst High Intensity Objects (%) [1]: 3%
- Population Membrane Permeable-Phenotype (%) [1]: 7%
- Population Mitochondria Different-Phenotype (%) [1]: 4%
- Population Mitotic Cells (%) [1]: 26%
- Population Normal (%) [1]: 96%
- Population Pyknosed Nuclei (%) [1]: 8%
- Population Tubulin-Different-Phenotype (%) [1]: 5%
- Total Cell Count [1]: 226
- Population Apoptotic (%) [2]: 77%
- Population Fragmented Nuclei (%) [2]: 20%
- Population Healthy Nuclei (%) [2]: 71%
- Population Hoechst High Intensity Objects (%) [2]: 0%
- Population Membrane Permeable-Phenotype (%) [2]: 13%
- Population Mitochondria Different-Phenotype (%) [2]: 5%
- Population Mitotic Cells (%) [2]: 22%
- Population Normal (%) [2]: 100%
- Population Tubulin-Different-Phenotype (%) [2]: 6%
- Total Cell Count [2]: 110
- Population Apoptotic (%) [3]: 53%
- Population Fragmented Nuclei (%) [3]: 36%
- Population Healthy Nuclei (%) [3]: 58%
- Population Hoechst High Intensity Objects (%) [3]: 0%
- Population Membrane Permeable-Phenotype (%) [3]: 10%
- Population Mitochondria Different-Phenotype (%) [3]: 5%
- Population Mitotic Cells (%) [3]: 46%
- Population Normal (%) [3]: 99%
- Population Pyknosed Nuclei (%) [3]: 5%
- Population Tubulin-Different-Phenotype (%) [3]: 5%
- Total Cell Count [3]: 252
- Population Apoptotic (%) [4]: 57%
- Population Fragmented Nuclei (%) [4]: 18%
- Population Healthy Nuclei (%) [4]: 76%
- Population Hoechst High Intensity Objects (%) [4]: 1%
- Population Membrane Permeable-Phenotype (%) [4]: 17%
- Population Mitochondria Different-Phenotype (%) [4]: 13%
- Population Mitotic Cells (%) [4]: 42%
- Population Normal (%) [4]: 98%
- Population Tubulin-Different-Phenotype (%) [4]: 9%
- Total Cell Count [4]: 137
- Population Apoptotic (%) [5]: 95%
- Population Fragmented Nuclei (%) [5]: 26%
- Population Healthy Nuclei (%) [5]: 65%
- Population Hoechst High Intensity Objects (%) [5]: 2%
- Population Membrane Permeable-Phenotype (%) [5]: 4%
- Population Mitochondria Different-Phenotype (%) [5]: 2%
- Population Mitotic Cells (%) [5]: 4%
- Population Normal (%) [5]: 97%
- Population Pyknosed Nuclei (%) [5]: 8%
- Population Tubulin-Different-Phenotype (%) [5]: 3%
- Total Cell Count [5]: 263
- Population Apoptotic (%) [6]: 100%
- Population Fragmented Nuclei (%) [6]: 17%
- Population Healthy Nuclei (%) [6]: 78%
- Population Hoechst High Intensity Objects (%) [6]: 0%
- Population Membrane Permeable-Phenotype (%) [6]: 10%
- Population Mitochondria Different-Phenotype (%) [6]: 5%
- Population Mitotic Cells (%) [6]: 0%
- Population Normal (%) [6]: 100%
- Population Pyknosed Nuclei (%) [6]: 4%
- Population Tubulin-Different-Phenotype (%) [6]: 6%
- Total Cell Count [6]: 144
- Population Apoptotic (%) [7]: 92%
- Population Fragmented Nuclei (%) [7]: 33%
- Population Healthy Nuclei (%) [7]: 61%
- Population Hoechst High Intensity Objects (%) [7]: 2%
- Population Membrane Permeable-Phenotype (%) [7]: 11%
- Population Mitochondria Different-Phenotype (%) [7]: 5%
- Population Mitotic Cells (%) [7]: 7%
- Population Normal (%) [7]: 97%
- Population Pyknosed Nuclei (%) [7]: 4%
- Population Tubulin-Different-Phenotype (%) [7]: 4%
- Total Cell Count [7]: 281
- Population Apoptotic (%) [8]: 64%
- Population Fragmented Nuclei (%) [8]: 16%
- Population Healthy Nuclei (%) [8]: 73%
- Population Hoechst High Intensity Objects (%) [8]: 1%
- Population Membrane Permeable-Phenotype (%) [8]: 12%
- Population Mitochondria Different-Phenotype (%) [8]: 8%
- Population Mitotic Cells (%) [8]: 35%
- Population Normal (%) [8]: 98%
- Population Pyknosed Nuclei (%) [8]: 9%
- Population Tubulin-Different-Phenotype (%) [8]: 8%
- Total Cell Count [8]: 150
- Population Apoptotic (%) [9]: 91%
- Population Fragmented Nuclei (%) [9]: 20%
- Population Healthy Nuclei (%) [9]: 69%
- Population Hoechst High Intensity Objects (%) [9]: 1%
- Population Membrane Permeable-Phenotype (%) [9]: 8%
- Population Mitochondria Different-Phenotype (%) [9]: 3%
- Population Mitotic Cells (%) [9]: 8%
- Population Normal (%) [9]: 98%
- Population Pyknosed Nuclei (%) [9]: 9%
- Population Tubulin-Different-Phenotype (%) [9]: 5%
- Total Cell Count [9]: 372
- Population Apoptotic (%) [10]: 57%
- Population Fragmented Nuclei (%) [10]: 13%
- Population Healthy Nuclei (%) [10]: 75%
- Population Hoechst High Intensity Objects (%) [10]: 2%
- Population Membrane Permeable-Phenotype (%) [10]: 6%
- Population Mitochondria Different-Phenotype (%) [10]: 5%
- Population Mitotic Cells (%) [10]: 42%
- Population Normal (%) [10]: 97%
- Population Pyknosed Nuclei (%) [10]: 10%
- Population Tubulin-Different-Phenotype (%) [10]: 4%
- Total Cell Count [10]: 182
- Population Apoptotic (%) [11]: 88%
- Population Fragmented Nuclei (%) [11]: 30%
- Population Healthy Nuclei (%) [11]: 58%
- Population Hoechst High Intensity Objects (%) [11]: 1%
- Population Membrane Permeable-Phenotype (%) [11]: 9%
- Population Mitochondria Different-Phenotype (%) [11]: 4%
- Population Mitotic Cells (%) [11]: 11%
- Population Normal (%) [11]: 98%
- Population Pyknosed Nuclei (%) [11]: 10%
- Population Tubulin-Different-Phenotype (%) [11]: 7%
- Total Cell Count [11]: 341
- Population Apoptotic (%) [12]: 75%
- Population Fragmented Nuclei (%) [12]: 9%
- Population Healthy Nuclei (%) [12]: 79%
- Population Hoechst High Intensity Objects (%) [12]: 3%
- Population Membrane Permeable-Phenotype (%) [12]: 13%
- Population Mitochondria Different-Phenotype (%) [12]: 6%
- Population Mitotic Cells (%) [12]: 25%
- Population Normal (%) [12]: 97%
- Population Tubulin-Different-Phenotype (%) [12]: 5%
- Total Cell Count [12]: 200

SMILES: C[C@@H]1CC(=O)Nc2cccc(-c3ccc4c(c3)c(-c3cnn(C)c3)nn4C)c2N1
- Population Apoptotic (%) [1]: 92%
- Population Fragmented Nuclei (%) [1]: 20%
- Population Healthy Nuclei (%) [1]: 73%
- Population Hoechst High Intensity Objects (%) [1]: 1%
- Population Membrane Permeable-Phenotype (%) [1]: 7%
- Population Mitochondria Different-Phenotype (%) [1]: 4%
- Population Mitotic Cells (%) [1]: 7%
- Population Normal (%) [1]: 98%
- Population Pyknosed Nuclei (%) [1]: 6%
- Population Tubulin-Different-Phenotype (%) [1]: 6%
- Total Cell Count [1]: 233
- Population Apoptotic (%) [2]: 88%
- Population Fragmented Nuclei (%) [2]: 16%
- Population Healthy Nuclei (%) [2]: 75%
- Population Membrane Permeable-Phenotype (%) [2]: 5%
- Population Mitochondria Different-Phenotype (%) [2]: 2%
- Population Mitotic Cells (%) [2]: 11%
- Population Pyknosed Nuclei (%) [2]: 7%
- Population Tubulin-Different-Phenotype (%) [2]: 2%
- Total Cell Count [2]: 116
- Population Apoptotic (%) [3]: 86%
- Population Fragmented Nuclei (%) [3]: 29%
- Population Healthy Nuclei (%) [3]: 58%
- Population Hoechst High Intensity Objects (%) [3]: 2%
- Population Membrane Permeable-Phenotype (%) [3]: 11%
- Population Mitochondria Different-Phenotype (%) [3]: 11%
- Population Mitotic Cells (%) [3]: 13%
- Population Normal (%) [3]: 97%
- Population Pyknosed Nuclei (%) [3]: 12%
- Population Tubulin-Different-Phenotype (%) [3]: 8%
- Total Cell Count [3]: 235
- Population Apoptotic (%) [4]: 33%
- Population Fragmented Nuclei (%) [4]: 21%
- Population Healthy Nuclei (%) [4]: 74%
- Population Hoechst High Intensity Objects (%) [4]: 1%
- Population Membrane Permeable-Phenotype (%) [4]: 7%
- Population Mitochondria Different-Phenotype (%) [4]: 7%
- Population Mitotic Cells (%) [4]: 66%
- Population Normal (%) [4]: 98%
- Population Pyknosed Nuclei (%) [4]: 4%
- Total Cell Count [4]: 76
- Population Apoptotic (%) [5]: 95%
- Population Fragmented Nuclei (%) [5]: 20%
- Population Healthy Nuclei (%) [5]: 71%
- Population Hoechst High Intensity Objects (%) [5]: 2%
- Population Membrane Permeable-Phenotype (%) [5]: 5%
- Population Mitochondria Different-Phenotype (%) [5]: 2%
- Population Mitotic Cells (%) [5]: 4%
- Population Normal (%) [5]: 97%
- Population Pyknosed Nuclei (%) [5]: 7%
- Population Tubulin-Different-Phenotype (%) [5]: 2%
- Total Cell Count [5]: 294
- Population Apoptotic (%) [6]: 100%
- Population Fragmented Nuclei (%) [6]: 22%
- Population Healthy Nuclei (%) [6]: 74%
- Population Hoechst High Intensity Objects (%) [6]: 1%
- Population Membrane Permeable-Phenotype (%) [6]: 1%
- Population Mitochondria Different-Phenotype (%) [6]: 1%
- Population Mitotic Cells (%) [6]: 0%
- Population Normal (%) [6]: 98%
- Population Pyknosed Nuclei (%) [6]: 4%
- Population Tubulin-Different-Phenotype (%) [6]: 0%
- Total Cell Count [6]: 152
- Population Apoptotic (%) [7]: 90%
- Population Fragmented Nuclei (%) [7]: 24%
- Population Healthy Nuclei (%) [7]: 63%
- Population Hoechst High Intensity Objects (%) [7]: 4%
- Population Membrane Permeable-Phenotype (%) [7]: 7%
- Population Mitochondria Different-Phenotype (%) [7]: 6%
- Population Mitotic Cells (%) [7]: 10%
- Population Normal (%) [7]: 95%
- Population Pyknosed Nuclei (%) [7]: 11%
- Population Tubulin-Different-Phenotype (%) [7]: 3%
- Total Cell Count [7]: 266
- Population Apoptotic (%) [8]: 83%
- Population Fragmented Nuclei (%) [8]: 15%
- Population Healthy Nuclei (%) [8]: 78%
- Population Hoechst High Intensity Objects (%) [8]: 1%
- Population Membrane Permeable-Phenotype (%) [8]: 6%
- Population Mitochondria Different-Phenotype (%) [8]: 1%
- Population Mitotic Cells (%) [8]: 16%
- Population Normal (%) [8]: 98%
- Population Pyknosed Nuclei (%) [8]: 6%
- Population Tubulin-Different-Phenotype (%) [8]: 4%
- Total Cell Count [8]: 97
- Population Apoptotic (%) [9]: 100%
- Population Fragmented Nuclei (%) [9]: 19%
- Population Healthy Nuclei (%) [9]: 73%
- Population Hoechst High Intensity Objects (%) [9]: 1%
- Population Membrane Permeable-Phenotype (%) [9]: 4%
- Population Mitochondria Different-Phenotype (%) [9]: 2%
- Population Mitotic Cells (%) [9]: 0%
- Population Normal (%) [9]: 98%
- Population Pyknosed Nuclei (%) [9]: 6%
- Population Tubulin-Different-Phenotype (%) [9]: 3%
- Total Cell Count [9]: 437
- Population Fragmented Nuclei (%) [10]: 13%
- Population Healthy Nuclei (%) [10]: 77%
- Population Membrane Permeable-Phenotype (%) [10]: 2%
- Population Pyknosed Nuclei (%) [10]: 8%
- Population Tubulin-Different-Phenotype (%) [10]: 2%
- Total Cell Count [10]: 224
- Population Apoptotic (%) [11]: 100%
- Population Fragmented Nuclei (%) [11]: 28%
- Population Healthy Nuclei (%) [11]: 65%
- Population Hoechst High Intensity Objects (%) [11]: 3%
- Population Membrane Permeable-Phenotype (%) [11]: 8%
- Population Mitochondria Different-Phenotype (%) [11]: 3%
- Population Mitotic Cells (%) [11]: 0%
- Population Normal (%) [11]: 96%
- Population Pyknosed Nuclei (%) [11]: 5%
- Population Tubulin-Different-Phenotype (%) [11]: 5%
- Total Cell Count [11]: 394
- Population Fragmented Nuclei (%) [12]: 23%
- Population Healthy Nuclei (%) [12]: 71%
- Population Hoechst High Intensity Objects (%) [12]: 4%
- Population Membrane Permeable-Phenotype (%) [12]: 3%
- Population Mitochondria Different-Phenotype (%) [12]: 0%
- Population Normal (%) [12]: 95%
- Population Pyknosed Nuclei (%) [12]: 4%
- Population Tubulin-Different-Phenotype (%) [12]: 3%
- Total Cell Count [12]: 149
